The record followed here is ChEMBL document CHEMBL4725280, “Structural studies of triazole inhibitors with promising inhibitor effects against antibiotic resistance metallo-β-lactamases” (Bioorg Med Chem, 2020).

The source made the active and inactive calls. The calls are words filed in the database; no cut-off is given here.

One may read the IC50 as the midpoint of a concentration-inhibition curve. What is called inhibition is the share of the control response that was lost under treatment.

The target in one assay is Beta-lactamase VIM-2 (Pseudomonas aeruginosa, UniProt Q9K2N0). Put plainly: Inhibition of beta lactamase VIM-2 in Pseudomonas aeruginosa 3015473 in presence of nitrocefin as reporter substrate measured after 5 mins by microplate spectrophotometry analysis. The following applies: read-out: IC50. The essentials: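 Purified VIM-2 at 1 nM in 50 mM HEPES pH 7.2 with 100 µM ZnCl2 and 400 µg/ml BSA, preincubated with inhibitor (sixteen concentrations, 0–250 µM) for 5 min at 25 °C. Then 100 µM nitrocefin was added and absorbance was followed at 482 nm. Points were run in triplicate, and IC50 was taken from initial velocities by log[inhibitor]–response fitting.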
For `NCc1nn[nH]c1CNS(=O)(=O)c1ccccc1`, the IC50 came out at 23 µM.
The same measure, in the same setting: with `Cc1ccc(S(=O)(=O)NCc2[nH]nnc2COC(C)(C)C)cc1` the figure was 7.2 µM.
In the case of `CC(C)OCc1nn[nH]c1CNS(=O)(=O)c1ccc(I)cc1`, the IC50 was 0.53 µM.
Consider `Cc1ccc(S(=O)(=O)NCc2[nH]nnc2CNC2CCCCC2)cc1`, for which the IC50 was 1.5 µM.

For a further assay, the target named is GIM-1 protein (Pseudomonas aeruginosa, UniProt Q704V1). In words: Inhibition of beta lactamase GIM-1 in Pseudomonas aeruginosa in presence of nitrocefin as reporter substrate measured after 5 mins by microplate spectrophotometry analysis.
GIM-1 protein, sequence (Q704V1 whole entry): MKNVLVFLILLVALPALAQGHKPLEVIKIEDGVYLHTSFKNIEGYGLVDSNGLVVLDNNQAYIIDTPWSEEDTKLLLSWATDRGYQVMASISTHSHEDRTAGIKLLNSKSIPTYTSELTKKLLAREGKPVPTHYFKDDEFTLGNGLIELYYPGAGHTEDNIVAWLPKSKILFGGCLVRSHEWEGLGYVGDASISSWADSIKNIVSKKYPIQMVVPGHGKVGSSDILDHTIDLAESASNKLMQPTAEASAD
Conditions: not given
An outline of the steps:
(§1)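 Purified recombinant enzyme (1 nM GIM-1 or NDM-1) in 50 mM HEPES pH 7.2, 100 µM ZnCl2, 400 µg/ml BSA, preincubated with inhibitor at 16 concentrations (0–250 µM) for 5 min at 25 °C. Reporter substrate added at 100 µM: nitrocefin for GIM-1 (A482), imipenem for NDM-1 (A300). Triplicates; IC50 from initial velocities by log[inhibitor]–response fit.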
On to `NCc1nn[nH]c1CNS(=O)(=O)c1ccccc1`, for which the IC50 result was “Not Active”.
The same measure, in the same setting: then `Cc1ccc(S(=O)(=O)NCc2[nH]nnc2CNC2CCCCC2)cc1`, with “Not Active”.

The same assay, now with this note: read-out: IC50.
With `Cc1ccc(S(=O)(=O)NCc2[nH]nnc2COC(C)(C)C)cc1`, the IC50 is 128 µM.
As for `CC(C)OCc1nn[nH]c1CNS(=O)(=O)c1ccc(I)cc1`, the IC50 was determined as 193 µM.

Test system in the next assay: not listed separately
In words: Inhibition of beta lactamase NDM1 in Klebsiella pneumoniae in presence of imipenem as reporter substrate measured after 5 mins by microplate spectrophotometry analysis.
Conditions: not given
The essentials:
as §1
On to `NCc1nn[nH]c1CNS(=O)(=O)c1ccccc1`, for which the IC50 result was “Not Active”.
`CC(C)OCc1nn[nH]c1CNS(=O)(=O)c1ccc(I)cc1`: the IC50 result was “Not Active”.

Still in this assay, the particulars now being: read-out: IC50.
For the compound `Cc1ccc(S(=O)(=O)NCc2[nH]nnc2COC(C)(C)C)cc1`, the IC50 amounted to 142 µM.
As for `Cc1ccc(S(=O)(=O)NCc2[nH]nnc2CNC2CCCCC2)cc1`, the IC50 worked out at 144 µM.

For a further assay, the target named is Beta-lactamase VIM-2 (Pseudomonas aeruginosa) (UniProt Q9K2N0). Put plainly: Inhibition of Pseudomonas aeruginosa 3015473 beta lactamase VIM-2 transfected in negative Escherichia coli SNO3 cells assessed as substrate hydrolysis using nitrocefin as substrate at 250 uM incubated for 20 mins measured every 1 mins for 3 hrs by cell-based microplate spectrophotometry analysis relative to control.
Conditions: not given
The essentials:
(§2)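 E. coli SNO3 (β-lactamase-negative) carrying pET26b(+) with blaVIM-2, blaGIM-1 or blaNDM-1; overnight culture adjusted to OD600 1 in LB, inhibitor 250 µM final, IPTG 0.8 mM final, 37 °C 20 min with shaking to induce. Nitrocefin added (1.6 mM final, in 50 mM HEPES pH 7.2, 100 µM ZnCl2), A482 read each minute for 3 h; duplicates.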
With `NCc1nn[nH]c1CNS(=O)(=O)c1ccccc1`, the inhibition came to 29%.
For the compound `Cc1ccc(S(=O)(=O)NCc2[nH]nnc2COC(C)(C)C)cc1`, the inhibition was 60%.
As for `CC(C)OCc1nn[nH]c1CNS(=O)(=O)c1ccc(I)cc1`, the inhibition is 85%.
Regarding `Cc1ccc(S(=O)(=O)NCc2[nH]nnc2CNC2CCCCC2)cc1`, the inhibition was 82%.

Another assay deals with GIM-1 protein (Pseudomonas aeruginosa) (UniProt Q704V1). In words: Inhibition of Pseudomonas aeruginosa beta lactamase GIM-1 transfected in negative Escherichia coli SNO3 cells assessed as substrate hydrolysis using nitrocefin as substrate at 250 uM incubated for 20 mins measured every 1 mins for 3 hrs by cell-based microplate spectrophotometry analysis relative to control.
GIM-1 protein (Pseudomonas aeruginosa), sequence (Q704V1 as listed by the source): as the sequence (Q704V1 whole entry) above
Conditions: not given
The essentials:
as §2
As for `NCc1nn[nH]c1CNS(=O)(=O)c1ccccc1`, the inhibition result was “inactive”.
Regarding `Cc1ccc(S(=O)(=O)NCc2[nH]nnc2COC(C)(C)C)cc1`, the inhibition turned out to be 4.5%.
Turning to `CC(C)OCc1nn[nH]c1CNS(=O)(=O)c1ccc(I)cc1`, the inhibition was found to be 11%.
For the compound `Cc1ccc(S(=O)(=O)NCc2[nH]nnc2CNC2CCCCC2)cc1`, the inhibition is 2.3%.

For a further assay, the system named is Klebsiella pneumoniae. In words: Inhibition of Klebsiella pneumonia beta lactamase NDM1 transfected in negative Escherichia coli SNO3 cells assessed as substrate hydrolysis using nitrocefin as substrate at 250 uM incubated for 20 mins measured every 1 mins for 3 hrs by cell-based microplate spectrophotometry analysis relative to control.
Conditions: not given
An outline of the steps:
as §2
As for `NCc1nn[nH]c1CNS(=O)(=O)c1ccccc1`, the inhibition entry is “inactive”.
Still for that read-out and setting: with `Cc1ccc(S(=O)(=O)NCc2[nH]nnc2COC(C)(C)C)cc1` the entry was “inactive”; with `CC(C)OCc1nn[nH]c1CNS(=O)(=O)c1ccc(I)cc1`, “inactive”.
Turning to `Cc1ccc(S(=O)(=O)NCc2[nH]nnc2CNC2CCCCC2)cc1`, the inhibition entry is “inactive”.
